Screens: PubChem BioAssay, several laboratories
ASAP1 inh: inhibitors of human ASAP1 ArfGAP activity, primary screen, biochemical, fluorescence polarization; Arf-GAP with SH3 domain, ANK repeat and PH domain-containing protein 1 (Homo sapiens), …; ASAP1-stimulated ARF1 GTP hydrolysis, GDP FP detection; inhibition, % at 16.5 µM; 0.19% of 360,000 active; in the data active = inhibition above about 25%;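 also: 0% = vehicle with enzyme and substrate and 100% = no enzyme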
V-ATPase pH: regulators of yeast V-ATPase proton pumping, primary screen, pHLuorin cytosolic pH fluorescence; AID 504577, 2011; S. cerevisiae; 0.37% of 350,000 active; response, % at 10 µM; in the data active = response mostly above about 7.3%, no sharp cut-off; inactive = mostly below about 5.4%; also: actives read high
NRP1-CendR mod: modulators of CendR peptide binding to NRP-1, primary screen, biochemical, fluorescence polarization, uHTS. Neuropilin-1 (Homo sapiens), O14786. FAM-RPARPAR peptide binding to NRP-1. inhibition, % at 25 µM. 0.85% of 360,000 active;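 active = inhibition or corrected inhibition above about 18%, plus a signal ratio from 0.5 to 1.5, limit read from the data, passing the limit was not always enough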
Target sequence (O14786 whole entry, looked up): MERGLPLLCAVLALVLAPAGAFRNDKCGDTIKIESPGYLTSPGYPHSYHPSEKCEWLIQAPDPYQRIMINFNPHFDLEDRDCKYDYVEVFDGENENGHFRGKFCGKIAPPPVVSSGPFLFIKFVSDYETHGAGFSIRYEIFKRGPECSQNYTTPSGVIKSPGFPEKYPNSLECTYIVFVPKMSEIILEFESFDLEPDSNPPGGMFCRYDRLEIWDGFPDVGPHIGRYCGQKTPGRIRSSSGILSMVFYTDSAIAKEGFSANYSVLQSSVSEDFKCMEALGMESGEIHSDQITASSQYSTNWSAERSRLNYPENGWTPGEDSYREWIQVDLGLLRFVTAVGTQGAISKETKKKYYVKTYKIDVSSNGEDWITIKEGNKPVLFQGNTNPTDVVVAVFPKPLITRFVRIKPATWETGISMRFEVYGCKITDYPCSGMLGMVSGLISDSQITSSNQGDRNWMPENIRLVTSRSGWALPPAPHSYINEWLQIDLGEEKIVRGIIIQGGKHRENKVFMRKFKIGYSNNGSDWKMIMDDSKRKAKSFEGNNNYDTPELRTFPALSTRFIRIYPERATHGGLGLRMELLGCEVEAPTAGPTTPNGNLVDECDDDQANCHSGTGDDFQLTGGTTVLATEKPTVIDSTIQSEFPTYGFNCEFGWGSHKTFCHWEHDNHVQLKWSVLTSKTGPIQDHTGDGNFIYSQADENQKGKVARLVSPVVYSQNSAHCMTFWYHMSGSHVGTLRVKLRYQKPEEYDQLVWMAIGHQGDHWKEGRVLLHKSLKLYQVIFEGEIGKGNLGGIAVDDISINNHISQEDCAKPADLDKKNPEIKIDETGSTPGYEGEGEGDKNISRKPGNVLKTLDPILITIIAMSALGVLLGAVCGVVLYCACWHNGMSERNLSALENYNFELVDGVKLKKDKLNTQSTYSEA
Granule exo inh: LAMP-1 surface exposure blockers, TALL-104 cells – cell-based, flow cytometry, MLPCN library, primary screen; TALL-104 LAMP-1 surface exposure; cells stimulated with thapsigargin and PMA; inhibition, % at 10 µM; 0.66% of 360,000 active; AID 651702, 2012;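 active = inhibition above about 55%, limit read from the data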
ARFGAP1 inh: inhibitors of rat ARFGAP1 GAP activity, primary screen, biochemical, fluorescence polarization, GDP tracer. AID 651572, 2012. Arfgap1-stimulated ARF1 GTP hydrolysis, GDP FP detection. inhibition, % at 16.5 µM. 0.26% of 360,000 active. ADP-ribosylation factor GTPase-activating protein 1 (Rattus norvegicus), Q62848;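 active = inhibition above a per-plate limit, mean inhibition of low control wells plus 3 SD, cut at about 25% in these data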;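 also: 0% = DMSO wells with enzyme and 100% = wells lacking Arfgap1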
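System: truncated rat Arfgap1 GAP domain / Medium: HEPES-based buffer, pH 7.5 / Also added: N-terminally truncated human ARF1-GTP substrate / Incubation: enzyme reaction 120 min at 25 °C after 20 min preincubation / Measured by: FP of antibody-bound GDP Alexa 633 tracer, ex 620/em 688 nm / Replicates: singlicate, each compound tested once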
Granule exo CP1: inhibitors of lytic granule exocytosis, confirmation, TALL-104 cells, flow cytometry, Cherry Pick01; shares compounds with Granule exo inh; LAMP-1 externalization; stimulated with PMA plus thapsigargin; inhibition, % at 10 µM; 11% of 1,500 active; in the data active = inhibition above about 60%;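 also: 0% = stimulated vehicle wells and 100% = unstimulated wells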
Starred values were filed as active, the others as inactive; / = no result shown; ! = repeats disagree. Hits are enriched below; roughly 2.2% of the tested compounds scored in any of these assays.

SMILES	ASAP1 inh	V-ATPase pH	NRP1-CendR mod	Granule exo inh	ARFGAP1 inh	Granule exo CP1
COC(=O)c1cc2c(c3c4cc(F)ccc4n(S(=O)(=O)c4ccc(OC)cc4)c13)C(=O)N(C)C2	-8	/	/	/	3	/
Cc1ccc(S(=O)(=O)CCC(=O)c2ccc(O)cc2O)cc1	-10	-1	1	104*	5	44
CCCc1nc2ccccc2c(C(=O)OCC(=O)Nc2ccc(S(=O)(=O)N3CCOCC3)cc2)c1CC	4	6	0	2	9	/
COc1ccc(NC(C)=O)cc1S(=O)(=O)N1CCN(Cc2cccs2)CC1	-2	4	8	-4	-13	/
CN(C(=O)Cn1nnc(-c2ccccc2)n1)C1CCS(=O)(=O)C1 (centres undefined)	3	-2	-12	0	-6	/
CCNC(=O)N1CCN(c2ccc(N3CCN(C(=O)NCC)[C@H](C)C3)c(C)c2)[C@@H](C)C1	5	/	/	/	-3	/
COc1ccc(NC(=S)N(CCCN2CCCC2)Cc2cccn2Cc2ccc(Cl)cc2)cc1Cl	-8	-2	10	69*	-2	44
Cc1cccc(CNc2ncnc3ccc(-c4ccoc4)cc23)c1	10	5	18	1	-13	/
COc1ccc(OC)c(/C=N/n2c(C)nc3ccccc3c2=O)c1	2	0	-5	-6	-5	/
CCCn1c(O)c(N=NC(=O)c2ccco2)c2ccccc21	-3	3	-3	-1	9	/
O=C(COC(=O)CC1CC2CCC1C2)NCc1ccc(Cl)cc1 (centres undefined)	-13	-2	8	63*	-7	-5
O=C(CN1C(=O)NC2(CCCCCCC2)C1=O)Nc1ccc(Cl)cc1	1	9	-5	-4	4	/
CCCC(CNC(C)=O)(C1=CCCCC1)c1ccccc1 (centres undefined)	-9	-5	-1	-6	0	/
Cc1ccc(NC(=O)c2ccc3c(c2)OCCO3)cc1C	0	-99	1	27	-7	/
Cc1cc(F)ccc1S(=O)(=O)Nc1ccccc1C(=O)Nc1ccccc1-c1nc2ccccc2[nH]1	/	0	1	90*	/	94*
CC(=O)Nc1cccc(-c2ccnc3c2CC(C(=O)NCCc2ccccc2)O3)c1 (centres undefined)	4	/	-10	15	-10	/
Cc1cccc2c1-c1sc(C(=O)NCCCN3CCC(C)CC3)cc1CO2	-1	3	2	79*	6	9
CCOc1ccc(C(=O)CCN2CCCCC2)cc1	6	1	-11	93*	11	-11
O=C(O)[C@@H]1CCCN1S(=O)(=O)c1cccc2cccnc12	-6	-1	10	-4	17	/
Cc1cccc(CCN(CC(=O)NCc2ccc(F)cc2)C(=O)c2csnn2)c1	-2	2	2	68*	4	-4
O=C(O)CCn1c(SCc2ccccc2)nc2ccccc21	-7	-1	-8	-3	-1	/
CC(Cc1cccs1)NC(=S)Nc1ccc(Cl)c(Cl)c1 (centres undefined)	-5	-1	-12	3	4	/
COc1ccc(OC)c(CN2CCC(Cc3ccccc3)CC2)c1	-8	3	5	60*	1	-12
O=C(N[C@H](Cc1ccccc1)C(=O)NCC1CCCCC1)[C@H]1O[C@@H](n2ccc(=O)[nH]c2=O)[C@H](O)[C@@H]1O	19	/	/	/	1	/
Cc1ccc(S(=O)(=O)c2nc(-c3ccco3)oc2SCC(=O)NCC2CCCO2)cc1 (centres undefined)	2	0	-34	89*	-2	-10
SMILES	ASAP1 inh	V-ATPase pH	NRP1-CendR mod	Granule exo inh	ARFGAP1 inh	Granule exo CP1
O=C(CSc1n[nH]c(=O)n1C1CC1)c1c[nH]c2ccccc12	-5	6	-54	10	-5	/
O=C(NCc1ccccc1)c1ccc(CS(=O)(=O)Cc2ccccc2F)o1	6	-2	0	-1	14	/
C=CCn1c(SCC(C)=O)nc2scc(-c3ccc(C)o3)c2c1=O	-4	4	4	85*	1	-10
Oc1ccc(-c2c(-c3ccsc3)sc3ccccc23)cc1	-2	-2	5	87*	-1	-3
CCN(CC(=O)NCc1ccc(Cl)cc1)C(=O)CCOc1ccccc1C	-5	4	-4	80*	-12	-13
Brc1ccc(CN2CCN(c3ncc(Cc4ccccc4)cn3)CC2)cc1	2	/	/	/	-1	/
COc1ccccc1N(CC(=O)NCCSCc1ccccc1)S(=O)(=O)c1ccc(C)cc1	10	4	19*	90*	-9	5
O=C(NC1CCCCC1)c1ccc2[nH]c(=O)c(=O)[nH]c2c1	3	0	-2	1	5	/
O=[N+]([O-])c1c(NCCO)cc(N2CCCCC2)c2nonc12	3	-1	-5	2	3	/
COc1ccc(/C=N/NC(=O)c2ccccc2OC)cc1COc1ccccc1[N+](=O)[O-]	6	-5	-1	0	3	/
NC(CCc1ccccc1)c1csc(NC(=O)Nc2cccc(Cl)c2)n1 (centres undefined)	3	/	2	57*	0	10
FC(F)(F)c1cccc(NC(=S)N(CCCN2CCCC2)Cc2cccn2Cc2ccc(Cl)cc2)c1	0	0	10	68*	7	22
COc1cc(CNCCCN2CCOCC2)cc(Br)c1OCc1ccc(Cl)cc1	12	0	0	58*	4	27
COc1ccc(-c2cc(CNc3nc(NCc4ccccc4OC)nc4ccsc34)on2)cc1	-6	/	7	66*	12	52
CCn1c2ccccc2c2cc(NC(=O)c3ccc(=O)oc3)ccc21	7	-3	-63	78*	8	-4
C[C@@H]1ON(C)[C@H]2C[C@H]3c4[nH]c5c(-c6ccccc6)cccc5c4CCN3C[C@@H]12	5	/	/	/	10	/
C=C(C)COc1ccc(-c2n[nH]c(C)c2-c2ccc(OC)cc2)c(O)c1	13	4	2	65*	18	98*
Cc1ccc(CN(C)C(=O)c2c(C)nn(-c3ccccc3)c2C)cc1	1	2	-2	67*	12	-10
